Ends that are not written are not given here. * marks the point of attachment. FITC = O=C1OC2(c3ccc(O)cc3Oc3cc(O)ccc32)c2ccc(NC(=S)*)cc21
What was measured:
[1] = test system: STK40 kinase-homology domain (aa 22–339); assay: Thermal shift assay; type: binding, human; conditions: summary statement (Highlights)
[2] = test system: partially purified full-length STK40; conditions: single ATP concentration (0.2mM); ref Murphy et al., 2014; cited from earlier work
COP1 WD40 domain = assay: Flag-immunoprecipitation; type: cell-based, human; conditions: 293T cells; anti-Flag IP, western blot anti-COP1; Figure 1C lanes 6–8
[3] = target: T1, purified human COP1 WD40 β propeller (386-731) (human, UniProt Q8NHY2 386-731); assay: fluorescence polarisation
T1 sequence (Q8NHY2 386-731): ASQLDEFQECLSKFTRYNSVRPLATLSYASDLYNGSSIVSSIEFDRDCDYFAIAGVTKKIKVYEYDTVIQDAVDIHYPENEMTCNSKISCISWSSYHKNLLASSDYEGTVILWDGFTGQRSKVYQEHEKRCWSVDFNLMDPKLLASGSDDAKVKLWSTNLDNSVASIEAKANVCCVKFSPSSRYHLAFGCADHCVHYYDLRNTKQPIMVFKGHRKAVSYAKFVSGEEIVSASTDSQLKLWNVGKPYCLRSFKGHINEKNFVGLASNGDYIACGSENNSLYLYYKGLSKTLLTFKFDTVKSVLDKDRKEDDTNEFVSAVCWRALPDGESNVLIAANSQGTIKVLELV

[4] = target: T1, purified human COP1 WD40 β propeller …; assay: fluorescence polarisation; remark: listed apart in the source
[5] = target: COP1 WD40 domain (386–731); type: binding, human; conditions: same competition assay; 25 nM FITC-peptide, 1500 nM COP1 WD40 (386–731)
endogenous COP1 = assay: Flag-immunoprecipitation in 293T cells: endogenous COP1; type: cell-based, human; conditions: anti-Flag IP, western blot anti-COP1, Figure 1C, black arrow
Method in brief: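 Human 293T cells grown in standard medium were transiently transfected with Flag-tagged STK40 constructs in pcDNA3.0 plus COP1 in pTriEx1.1. Lysates and eluates were run on 4–20% gradient gels and immunoblotted for Flag and COP1.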

Nc1ncnc2c1ncn2[C@@H]1O[C@H](COP(=O)(O)OP(=O)(O)OP(=O)(O)O)[C@@H](O)[C@H]1O [ATP]
ATP binding by STK40 kinase homology domain [1]: does not bind ATP
ATP binding by full-length STK40 [2]: no ATP binding

SSLSGPLQVVPDI [12 residue peptide fused to GFP]
association with / recovery of COP1 WD40 domain (COP1 WD40 domain): recovers the COP1 WD40 domain, but less efficiently than full-length STK40

{FITC}-SSLSGPLQVVPD [STK40 peptide FITC-SSLSGPLQVVPD]
Kd [3]: 3.1 ± 0.6 µM

B1: purified STK40 KHD+20 (22-359) (domain or fragment, human, UniProt Q8N2I9 22-359, looked up)
chain: SGISGNNAKRAGPFILGPRLGNSPVPSIVQCLARKDGTDDFYQLKILTLEERGDQGIESQEERQGKMLLHTEYSLLSLLHTQDGVVHHHGLFQDRTCEIVEDTESSRMVKKMKKRICLVLDCLCAHDFSDKTADLINLQHYVIKEKRLSERETVVIFYDVVRVVEALHQKNIVHRDLKLGNMVLNKRTHRITITNFCLGKHLVSEGDLLKDQRGSPAYISPDVLSGRPYRGKPSDMWALGVVLFTMLYGQFPFYDSIPQELFRKIKAAEYTIPEDGRVSENTVCLIRKLLVLDPQQRLAAADVLEALSAIIASWQSLSSLSGPLQVVPDIDDQMSNAD
Ki [4]: 1.2 ± 0.1 µM

B2: KHD containing a C-terminal extension of 20 amino acids: KHD containing a C-terminal extension of 20 amino acids encompassing the COP1-binding peptide (protein)
chain: B1 chain
modifications: left off: His tag, N-terminal, cleaved
apparent Ki relative to isolated STK40 peptide (in words) [5]: lower apparent Ki than the isolated peptide

B3: Full-length STK40: N-terminal Flag-tagged full-length STK40 (FLAG, HA tags in HeLa tandem IP) (protein)
chain: MKRRASDRGAGETSARAKALGSGISGNNAKRAGPFILGPRLGNSPVPSIVQCLARKDGTDDFYQLKILTLEERGDQGIESQEERQGKMLLHTEYSLLSLLHTQDGVVHHHGLFQDRTCEIVEDTESSRMVKKMKKRICLVLDCLCAHDFSDKTADLINLQHYVIKEKRLSERETVVIFYDVVRVVEALHQKNIVHRDLKLGNMVLNKRTHRITITNFCLGKHLVSEGDLLKDQRGSPAYISPDVLSGRPYRGKPSDMWALGVVLFTMLYGQFPFYDSIPQELFRKIKAAEYTIPEDGRVSENTVCLIRKLLVLDPQQRLAAADVLEALSAIIASWQSLSSLSGPLQVVPDIDDQMSNADSSQEAKVTEECSQYEFENYMRQQLLLAEEKSSIHDARSWVPKRQFGSAPPVRRLGHDAQPMTSLDTAILAQRYLRK
modifications: left off: Flag, N-terminal, kept
immunoprecipitation with endogenous COP1 (endogenous COP1): immunoprecipitates with endogenous COP1

B4: KHD: construct of STK40 containing only the central kinase homology domain (KHD) (protein)
chain: SGISGNNAKRAGPFILGPRLGNSPVPSIVQCLARKDGTDDFYQLKILTLEERGDQGIESQEERQGKMLLHTEYSLLSLLHTQDGVVHHHGLFQDRTCEIVEDTESSRMVKKMKKRICLVLDCLCAHDFSDKTADLINLQHYVIKEKRLSERETVVIFYDVVRVVEALHQKNIVHRDLKLGNMVLNKRTHRITITNFCLGKHLVSEGDLLKDQRGSPAYISPDVLSGRPYRGKPSDMWALGVVLFTMLYGQFPFYDSIPQELFRKIKAAEYTIPEDGRVSENTVCLIRKLLVLDPQQRLAAADVLEALSAIIASWQSLS
modifications: left off: His tag, N-terminal, cleaved
association with / recovery of COP1 WD40 domain (COP1 WD40 domain): unable to recover detectable quantities of the COP1 WD40 domain
